Measured values taken from ChEMBL document CHEMBL1158465, “Novel small molecule bradykinin B2 receptor antagonists” (J Med Chem, 2009).

How the values were obtained:
[1] = target: T1, B2 bradykinin receptor (Cavia porcellus, UniProt O70526); test: Displacement of [3H]bradykinin from guinea pig B2 receptor
T1 sequence (O70526 whole entry): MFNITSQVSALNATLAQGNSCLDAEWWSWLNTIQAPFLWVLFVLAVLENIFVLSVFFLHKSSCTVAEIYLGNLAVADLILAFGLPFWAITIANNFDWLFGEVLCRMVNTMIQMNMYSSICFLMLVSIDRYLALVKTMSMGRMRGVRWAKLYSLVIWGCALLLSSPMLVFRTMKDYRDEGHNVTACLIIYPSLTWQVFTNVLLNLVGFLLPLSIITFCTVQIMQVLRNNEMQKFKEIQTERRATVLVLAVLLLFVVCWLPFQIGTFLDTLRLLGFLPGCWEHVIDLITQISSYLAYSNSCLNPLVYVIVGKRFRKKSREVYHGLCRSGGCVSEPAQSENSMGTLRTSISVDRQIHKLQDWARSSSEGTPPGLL

[2] = target: T2, B2 bradykinin receptor (Homo sapiens, UniProt P30411); test: Displacement of [3H]bradykinin from human recombinant B2 receptor expressed in HEK293 cells; assay type: cell-based
T2 sequence (P30411 whole entry): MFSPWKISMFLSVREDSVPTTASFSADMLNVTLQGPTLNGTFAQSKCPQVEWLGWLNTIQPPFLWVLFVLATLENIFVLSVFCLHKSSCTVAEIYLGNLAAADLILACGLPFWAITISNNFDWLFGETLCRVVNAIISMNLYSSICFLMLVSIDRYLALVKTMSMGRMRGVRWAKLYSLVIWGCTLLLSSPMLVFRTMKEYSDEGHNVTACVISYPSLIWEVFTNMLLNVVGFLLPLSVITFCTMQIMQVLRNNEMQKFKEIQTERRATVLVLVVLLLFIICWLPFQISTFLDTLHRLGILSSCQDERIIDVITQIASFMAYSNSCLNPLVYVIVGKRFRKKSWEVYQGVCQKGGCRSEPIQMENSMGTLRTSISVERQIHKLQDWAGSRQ

[3] = target: T2, B2 bradykinin receptor; test: Antagonist activity at B2 receptor in human HF15 cells assessed as inhibition of bradykinin-induced calcium mobilization; assay type: functional, cell-based
[4] = target: Cytochrome P450 2C19 (Homo sapiens, UniProt P33261); test: Inhibition of human CYP2C19 by microtiter plate assay; assay type: ADME
[5] = Metabolic stability in human liver microsomes at 1 uM by HPLC; assay type: ADME, Microsome; conditions: read-out: Stability
Summary of the method: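 Test compound was incubated with liver microsomes for 30 min. Stability is expressed as the percentage of parent compound remaining at the end of incubation.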

[6] = target: Cytochrome P450 3A4 (Homo sapiens, UniProt P08684); test: Inhibition of human CYP3A4 by microtiter plate assay; assay type: ADME
[7] = target: T2, B2 bradykinin receptor; test: Displacement of [3H]bradykinin from wild-type B2 receptor
Summary of the method: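 Specific binding of [³H]-BK to recombinant human B₂ receptor expressed in HEK293 cells. Displacement by test compound is reported as IC₅₀. Values are the numerical average of at least two experiments.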

[8] = Displacement of [3H]bradykinin from B2 receptor N107A mutant
[9] = Aqueous solubility of the compound; assay type: physicochemical; conditions: aqueous solution
[10] = Clearance in Wistar rat at 1 mg/kg, iv or 1 mg/kg, po; assay type: ADME, organism-based; conditions: in vivo
[11] = Terminal half life in Wistar rat at 1 mg/kg, iv or 1 mg/kg, po; assay type: ADME, organism-based; conditions: in vivo, read-out: beta t1/2
[12] = Oral bioavailability in Wistar rat at 1 mg/kg; assay type: ADME, organism-based; conditions: in vivo

Cytochrome P450 3A4, sequence (P08684 whole entry): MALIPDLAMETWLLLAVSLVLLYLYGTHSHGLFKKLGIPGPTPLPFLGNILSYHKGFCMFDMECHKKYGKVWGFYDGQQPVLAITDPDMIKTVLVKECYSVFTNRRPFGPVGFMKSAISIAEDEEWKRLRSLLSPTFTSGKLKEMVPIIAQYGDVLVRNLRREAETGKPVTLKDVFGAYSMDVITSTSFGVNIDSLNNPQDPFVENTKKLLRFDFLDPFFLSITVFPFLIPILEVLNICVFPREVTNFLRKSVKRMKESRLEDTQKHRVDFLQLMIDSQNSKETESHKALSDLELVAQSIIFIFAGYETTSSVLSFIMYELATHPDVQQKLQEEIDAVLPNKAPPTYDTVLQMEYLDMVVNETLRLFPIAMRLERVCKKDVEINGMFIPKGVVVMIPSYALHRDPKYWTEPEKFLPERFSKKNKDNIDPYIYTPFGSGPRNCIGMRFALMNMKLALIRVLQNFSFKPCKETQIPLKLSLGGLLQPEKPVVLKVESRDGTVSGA
Cytochrome P450 2C19, sequence (P33261 whole entry): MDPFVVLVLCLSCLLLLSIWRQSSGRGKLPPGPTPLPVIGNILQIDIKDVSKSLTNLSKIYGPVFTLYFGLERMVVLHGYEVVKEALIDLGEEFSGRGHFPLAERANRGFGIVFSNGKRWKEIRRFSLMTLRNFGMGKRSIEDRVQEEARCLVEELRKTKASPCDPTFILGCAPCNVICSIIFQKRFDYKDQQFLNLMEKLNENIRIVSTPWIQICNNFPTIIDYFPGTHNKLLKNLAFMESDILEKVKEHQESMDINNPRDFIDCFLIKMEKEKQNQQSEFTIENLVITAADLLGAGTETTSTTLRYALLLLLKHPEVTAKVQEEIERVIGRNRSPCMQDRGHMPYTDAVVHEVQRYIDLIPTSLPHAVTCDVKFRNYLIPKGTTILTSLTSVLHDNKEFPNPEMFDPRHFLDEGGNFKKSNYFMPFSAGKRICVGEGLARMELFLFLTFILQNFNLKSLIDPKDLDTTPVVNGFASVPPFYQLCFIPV

Row | SMILES | IC50 [2] | IC50 [3] | also measured
1 | Cc1ccc2cccc(OCc3c(Cl)ccc(N(C)C(=O)CNC(=O)/C=C/c4ccc(C(F)(F)F)cc4)c3C#N)c2n1 |  |  | IC50 [1]: 0.3 nM
2 | Cc1cc(-c2conc2C)c2cccc(OCc3c(Cl)cncc3Cl)c2n1 | 430 nM | 3800 nM | 
3 | Cc1cc(-n2ccnc2C)c2cccc(OCc3c(Cl)cncc3Cl)c2n1 | 200 nM | 1300 nM | 
4 | Cc1cc(-c2csnc2C)c2cccc(OCc3c(Cl)cncc3Cl)c2n1 | 200 nM | 330 nM | 
5 | Cc1cc(-c2cncs2)c2cccc(OCc3c(Cl)cncc3Cl)c2n1 | 135 nM | 420 nM | 
6 | Cc1cc(-c2cscn2)c2cccc(OCc3c(Cl)cncc3Cl)c2n1 | 80 nM | 300 nM | 
7 | Cc1cc(-c2ocnc2C)c2cccc(OCc3c(Cl)cncc3Cl)c2n1 | 6050 nM | > 5000 nM | 
8 | Cc1cc(-c2cc[nH]n2)c2cccc(OCc3c(Cl)cncc3Cl)c2n1 | 310 nM | 350 nM | 
9 | Cc1ccc2cccc(OCc3c(Cl)cncc3Cl)c2n1 | 5300 nM |  | 
10 | Cc1cc(-c2ccnn2C)c2cccc(OCc3ccncc3Cl)c2n1 | 517 nM | 1600 nM | 
11 | Cc1ccc2cccc(OCc3c(Cl)cccc3Cl)c2n1 |  |  | solubility [9]: < 1 µM
12 | Cc1cc(-c2scnc2Cl)c2cccc(OCc3c(Cl)cncc3Cl)c2n1 | 980 nM | 2500 nM | 
13 | Cc1cc(-n2ccnc2)c2cccc(OCc3c(Cl)cncc3Cl)c2n1 | 580 nM | 2500 nM | solubility [9]: > 50 µM
14 | Cc1cc(-c2ccnn2C)c2cccc(OCc3c(Cl)cncc3COc3ccccn3)c2n1 | 140 nM | 260 nM | 
15 | Cc1cc(-c2nccs2)c2cccc(OCc3c(Cl)cncc3Cl)c2n1 | 420 nM | 480 nM | 
16 | Cc1cc(-c2n[nH]cc2C)c2cccc(OCc3c(Cl)cncc3Cl)c2n1 | 110 nM | 390 nM | remaining at 1 µM [5]: 19%
17 | Cc1cc(-c2cncn2C)c2cccc(OCc3c(Cl)cncc3Cl)c2n1 | 4400 nM |  | 
18 | Cc1cc(-c2ncc(C)n2C)c2cccc(OCc3c(Cl)cncc3Cl)c2n1 | 200 nM | 3400 nM | 
19 | Cc1cc(-c2nccn2C)c2cccc(OCc3c(Cl)cncc3Cl)c2n1 | 90 nM | 760 nM | 
20 | Cc1cc(-c2ncnn2C)c2cccc(OCc3c(Cl)cncc3Cl)c2n1 | 68 nM | 2400 nM | 
21 | Cc1cc(-c2ncsc2C)c2cccc(OCc3c(Cl)cncc3Cl)c2n1 | 64 nM | 400 nM | 
22 | Cc1cc(-c2ncsc2Cl)c2cccc(OCc3c(Cl)cncc3Cl)c2n1 | 210 nM | 730 nM | remaining at 1 µM [5]: 35%
23 | Cc1cc(-c2nncn2C)c2cccc(OCc3c(Cl)cncc3Cl)c2n1 | 7100 nM |  | 
24 | Cc1cc(-c2scnc2C)c2cccc(OCc3c(Cl)cncc3Cl)c2n1 | 110 nM | 67 nM | 
25 | Cc1cc(-c2cn[nH]c2C)c2cccc(OCc3c(Cl)cncc3Cl)c2n1 | 3600 nM | 6300 nM | 

Further lines, with some results ahead:

Row | IC50 [2] | IC50 [3] | SMILES | also measured
26 | 0.67 nM |  | Cc1cc(C)c2cccc(OCc3c(Cl)ccc(S(=O)(=O)N4CCC[C@H]4C(=O)CCCNC(=O)c4ccc(C(=N)N)cc4)c3Cl)c2n1 | 
27 | 10 nM | 1.3 nM | Cc1cc(-c2ncsc2Cl)c2cccc(OCc3c(C)ccnc3Cn3cccc(C(F)(F)F)c3=O)c2n1 | IC50 [4]: 300 nM; remaining at 1 µM [5]: 34%; IC50 [6]: 0.3 µM
28 | 7.8 nM | 2.3 nM | Cc1cc(-c2ccnn2C)c2cccc(OCc3c(Cl)cncc3CNC(=O)C(C)C)c2n1 | 
29 | 50 nM | 29 nM | Cc1cc(-c2ccnn2C)c2cccc(OCc3c(Cl)cncc3Sc3nccs3)c2n1 | IC50 [7]: 470 nM; IC50 [8]: 2300 nM
30 | 18 nM | 43 nM | Cc1cc(-c2ccnn2C)c2cccc(OCc3c(Cl)cncc3Sc3nccn3C)c2n1 | 
31 | 8.3 nM | 12 nM | Cc1cc(-c2ccnn2C)c2cccc(OCc3c(Cl)cncc3COC(=O)N(C)C)c2n1 | 
32 | 14 nM | 110 nM | Cc1cc(-c2ccnn2C)c2cccc(OCc3c(Cl)cncc3CNS(C)(=O)=O)c2n1 | 
33 | 36 nM | 73 nM | Cc1cc(-c2ccnn2C)c2cccc(OCc3c(Cl)cncc3CCC(=O)N(C)C)c2n1 | 
34 | 12 nM | 24 nM | CC(=O)NCc1cncc(Cl)c1COc1cccc2c(-c3ccnn3C)cc(C)nc12 | 
35 | 6.5 nM | 91 nM | Cc1cc(-c2ccnn2C)c2cccc(OCc3c(Cl)cncc3OCC(=O)N(C)C)c2n1 | 
36 | 4 nM | 1.4 nM | Cc1cc(-c2ccnn2C)c2cccc(OCc3c(Cl)cncc3Cn3cccc(C(F)(F)F)c3=O)c2n1 | 
37 | 5.4 nM | 3.8 nM | Cc1cc(-c2ccnn2C)c2cccc(OCc3c(C)ccnc3CNC(=O)C(C)C)c2n1 | IC50 [4]: > 5000 nM; remaining at 1 µM [5]: 13%; IC50 [6]: 3.1 µM
38 | 10 nM | 1.8 nM | Cc1cc(-c2ccnn2C)c2cccc(OCc3c(C)ccnc3CNC(=O)C3CCCCC3)c2n1 | IC50 [4]: 1600 nM; remaining at 1 µM [5]: 17%; IC50 [6]: 2.5 µM
39 | 8.8 nM | 0.54 nM | Cc1cc(-c2ccnn2C)c2cccc(OCc3c(C)ccnc3Cn3cccc(C(F)(F)F)c3=O)c2n1 | IC50 [4]: > 5000 nM; remaining at 1 µM [5]: 45%; IC50 [6]: > 5 µM
40 | 20 nM | 70 nM | Cc1cc(-c2nscc2C)c2cccc(OCc3c(Cl)cncc3Cl)c2n1 | 
41 | 5.1 nM | 3.6 nM | Cc1cc(-c2ccnn2C)c2cccc(OCc3c(Cl)cncc3Cn3ccccc3=O)c2n1 | 
42 | 33 nM | 190 nM | Cc1cc(-c2ccnn2C)c2cccc(OCc3c(Cl)cncc3CCC(N)=O)c2n1 | 
43 | 6 nM | 260 nM | CC(=O)OCc1cncc(Cl)c1C(=O)c1cccc2c(-c3ccnn3C)cc(C)nc12 | 
44 | 50 nM | 180 nM | Cc1cc(-c2ccnn2C)c2cccc(OCc3c(Cl)cncc3Cl)c2n1 | remaining at 1 µM [5]: 7%
45 | 32 nM | 920 nM | Cc1cc(-n2cccn2)c2cccc(OCc3c(Cl)cncc3Cl)c2n1 | 
46 | 37 nM | 76 nM | Cc1cc(-c2ccnn2C)c2cccc(OCc3c(Cl)cncc3[S+]([O-])CC(=O)N(C)C)c2n1 (configuration not stated) | 
47 | 6.6 nM | 2.8 nM | Cc1cc(-c2ccnn2C)c2cccc(OCc3c(Cl)cncc3CNC(=O)N(C)C)c2n1 | 
48 | 8.7 nM | 1.1 nM | Cc1cc(-c2[nH]ncc2C)c2cccc(OCc3c(C)ccnc3Cn3cccc(C(F)(F)F)c3=O)c2n1 | IC50 [4]: > 5000 nM; remaining at 1 µM [5]: 21%; IC50 [6]: 3.8 µM; clearance [10]: 21 mL/min/kg; half-life [11]: 67 min; bioavailability [12]: > 17%
49 | 7.5 nM | 24 nM | Cc1cc(-c2ccnn2C)c2cccc(OCc3c(Cl)cncc3SCC(=O)N(C)C)c2n1 | 
50 | 0.05 nM |  | Cc1cc(C)c2cccc(OCc3c(Cl)ccc(S(=O)(=O)NC4(C(=O)N5CCN(C(=O)[C@@H](N)CCC[N+](C)(C)C)CC5)CCOCC4)c3Cl)c2n1 [FASITIBANT CHLORIDE] | 
